Source: ChEMBL document CHEMBL1128499, “Bisimidazoacridones and related compounds: new antineoplastic agents with high selectivity against colon tumors” (1995)

Legend:
Assay type in all cases: functional
Settings in all cases: Homo sapiens
HCC 2998 = experiment: The concentration of compound required for 50% cell growth inhibition which was expressed in logarithmic form was measured on HCC2998 cell lines of colon cancer
Summary of the method: (§1)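 NCI 60-cell-line screen, sulforhodamine B assay. Cells grown in RPMI 1640 with 5% fetal bovine serum and 2 mM L-glutamine, seeded at 5000 to 40 000 cells/well, and incubated 24 h before drug. Drug exposure lasted 48 h. Cells were then TCA-fixed, stained with 0.4% (w/v) SRB in 1% acetic acid, and the stain solubilized in 10 mM Tris base for absorbance reading. GI50 taken from dose-response curves.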

KM12 = experiment: The concentration of compound required for 50% cell growth inhibition which was expressed in logarithmic form was measured on KM12 cell lines of colon cancer; summary of the method: as §1
M14 = experiment: The concentration of compound required for 50% cell growth inhibition which was expressed in logarithmic form was measured on M14 cell lines of Melanoma; summary of the method: as §1
UACC-257 = experiment: The concentration of compound required for 50% cell growth inhibition which was expressed in logarithmic form was measured on UACC-257 cell lines of Melanoma; summary of the method: as §1
K562 = experiment: The concentration of compound required for 50% cell growth inhibition which was expressed in logarithmic form was measured on K-562 cell lines of Leukemia; summary of the method: as §1
RPMI-8226 = experiment: The concentration of compound required for 50% cell growth inhibition which was expressed in logarithmic form was measured on RPMI-8226 cell lines of Leukemia; summary of the method: as §1
HT-29 = experiment: The concentration of compound required for 50% cell growth inhibition which was expressed in logarithmic form was measured on HT-29 cell lines of colon cancer; summary of the method: as §1
CCRF-CEM = experiment: The concentration of compound required for 50% cell growth inhibition which was expressed in logarithmic form was measured on CCRF-CEM cell lines of Leukemia; summary of the method: as §1
HL-60 = experiment: The concentration of compound required for 50% cell growth inhibition which was expressed in logarithmic form was measured on HL-60(TB) cell lines of Leukemia
Summary of the method: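 NCI 60-line screen, sulforhodamine B read-out. Lines grown in RPMI 1640 with 5% fetal bovine serum and 2 mM L-glutamine, seeded at 5000–40 000 cells/well and left 24 h before drug. Drug exposure 48 h, then TCA fixation, 0.4% (w/v) SRB staining in 1% acetic acid, solubilization in 10 mM unbuffered Tris base and absorbance reading. GI50 reported as log value.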

HCT-116 = experiment: The concentration of compound required for 50% cell growth inhibition which was expressed in logarithmic form was measured on […] cell lines of colon cancer; summary of the method: as §1
SK-MEL-28 = experiment: The concentration of compound required for 50% cell growth inhibition which was expressed in logarithmic form was measured on SK-MEL-28 cell lines of Melanoma; summary of the method: as §1
MOLT-4 = experiment: The concentration of compound required for 50% cell growth inhibition which was expressed in logarithmic form was measured on MOLT-4 cell lines of Leukemia; summary of the method: as §1
HCT-15 = experiment: The concentration of compound required for 50% cell growth inhibition which was expressed in logarithmic form was measured on HCT-15 cell lines of colon cancer; summary of the method: as §1
Malme-3M = experiment: The concentration of compound required for 50% cell growth inhibition which was expressed in logarithmic form was measured on MALME-3M cell lines of Melanoma; summary of the method: as §1
SK-MEL-5 = experiment: The concentration of compound required for 50% cell growth inhibition which was expressed in logarithmic form was measured on SK-MEL-5 cell lines of Melanoma; summary of the method: as §1
COLO 205 = experiment: The concentration of compound required for 50% cell growth inhibition which was expressed in logarithmic form was measured on COLO 205 cell lines of colon cancer; summary of the method: as §1
SW-620 = experiment: The concentration of compound required for 50% cell growth inhibition which was expressed in logarithmic form was measured on SW-620 cell lines of colon cancer; summary of the method: as §1
SK-MEL-2 = experiment: The concentration of compound required for 50% cell growth inhibition which was expressed in logarithmic form was measured on SK-MEL-2 cell lines of Melanoma; summary of the method: as §1
UACC-62 = experiment: The concentration of compound required for 50% cell growth inhibition which was expressed in logarithmic form was measured on UACC-62 cell lines of Melanoma; summary of the method: as §1

SMILES | GI50 (HCC 2998) [nM] | GI50 (KM12) [nM] | GI50 (M14) [nM] | GI50 (UACC-257) [nM] | GI50 (K562) [nM] | GI50 (RPMI-8226) [nM] | GI50 (HT-29) [nM] | GI50 (CCRF-CEM) [nM] | GI50 (HL-60) [nM] | GI50 (HCT-116) [nM] | GI50 (SK-MEL-28) [nM] | GI50 (MOLT-4) [nM] | GI50 (HCT-15) [nM] | GI50 (Malme-3M) [nM] | GI50 (SK-MEL-5) [nM] | GI50 (COLO 205) [nM] | GI50 (SW-620) [nM] | GI50 (SK-MEL-2) [nM] | GI50 (UACC-62) [nM]
CN(CCNc1ccc2ncn3c4ccccc4c(=O)c1c23)CCNc1ccc2ncn3c4ccccc4c(=O)c1c23 | 25100 | 2690 | 4070 | 8130 | 28200 | 28200 | 4370 | 95500 | > 100000 | 2240 | 2820 | 58900 | 27500 | 13200 | 5890 | 22400 | 11200 | 27500 | 21900
CN(CCCNc1ccc2ncn3c4ccccc4c(=O)c1c23)CCCNc1ccc2ncn3c4ccc(C(C)(C)C)cc4c(=O)c1c23 | 1700 | 1550 | 2040 | 1450 | 724 | 2880 | 1580 | 6920 | 4790 | 1230 | 1820 | 3090 | 1780 | 1740 | 1700 | 1740 | 1290 | 1580 | 1910
CN(CCCN)CCCNc1ccc2ncn3c4ccccc4c(=O)c1c23 | 1350 | 1070 | 1780 | 1780 | 813 | 1150 | 631 | 347 | 282 | 661 | 1550 | 355 | 3470 | 1620 | 1550 | 1150 | 631 | 1450 | 1620
CN(CCCNc1ccc2ncn3c4ccccc4c(=O)c1c23)CCCNc1ccc2ncn3c4ccccc4c(=O)c1c23 | 93.3 | 295 | > 100000 | > 100000 | < 10 | 145 | 16.6 | < 10 | 44.7 | < 10 | > 100000 | < 10 | 316 | 776 | 12900 | 501 | < 10 | 13800 | 8130
CN(CCCNc1ccc2ncn3c4ccccc4c(=O)c1c23)CCCNc1ccc2nnn3c4ccccc4c(=O)c1c23 | – | 30.9 | > 100000 | > 100000 | 17800 | – | < 10 | 5010 | 10200 | < 10 | 44700 | > 100000 | 47.9 | 12000 | 17000 | 372 | < 10 | 51300 | 38000
